# Measured values taken from PMC6138487 (British Journal of Clinical Pharmacology, 2018).
# Marks after values point to notes of the source that are not given here.
# How the values were obtained:
# Type in all cases: in vivo, human
# [1] = tested on: patients with chronic constipation; assay: Adverse events, M-test
# Procedure, shortened: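 Patients randomized 5:1 to test compound (2.5, 5, 10, 15 or 20 mg) or placebo. Oral tablet once daily before breakfast for 14 consecutive days, inpatient Day –2 to Day 21. AE type, severity and incidence were recorded with physical exams, vital signs, 12-lead ECG and laboratory tests. Proportions of patients with AEs were tabulated, and dose-dependency was tested by Cochran–Armitage trend test.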
# QTcF intervals = assay: ECG QTcF evaluation; settings: S-test and M-test, 2.5-20 mg
# Procedure, shortened: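 12-lead surface ECG in both single- and 14-day dosing tests. QT was Fridericia-corrected by experienced central-laboratory readers. ΔQTcF from baseline was calculated at each time point, and ΔΔQTcF versus placebo was estimated with 90% CI. Categorical counts: absolute QTcF >450, >480 and >500 ms; ΔQTcF >30 and >60 ms.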
# [2] = tested on: patients with chronic constipation; assay: Bowel functions; settings: for proportion of patients with first SBM within 24 h: placebo 40.0%
# Procedure, shortened: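 Test compound or placebo orally once daily before breakfast for 14 days. Patients recorded the time of each BM (BM, SBM, complete SBM), Bristol Stool Form Scale, straining (five levels), completeness of evacuation and GI symptoms including discomfort (five levels). Bisacodyl suppository rescue was allowed after ≥72 h without BM with symptoms. Descriptive statistics were used.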
# [3] = Pharmacokinetics of elobixibat; settings: for C1max / t1(1/2) / C8max / t8(1/2) / C14max / t14(1/2): geometric mean (CV)
# Procedure, shortened: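 Once-daily oral dosing before breakfast for 14 days. Plasma was drawn predose and at 0.5–12 h on Days –1, 1, 8 and 14, plus intermittent days to Day 21. Measured by LC–MS/MS (LLOQ 10.0 pg ml–1). Noncompartmental Cmax and AUC(0–t) on log-transformed values. Accumulation ratios were Day 8/Day 1 and Day 14/Day 1. Sex effect was expressed as back-transformed male/female LSM ratio.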
# [4] = tested on: serum low‐density lipoprotein cholesterol (LDL‐C); assay: Serum LDL-C level, M-test; settings: Day 8 and Day 14; P < 0.001 except 2.5 mg day^–1
# [5] = 2.5 mg once daily 14 days (group n=10)
# [6] = 5 mg once daily 14 days (group n=10)
# [7] = 10 mg once daily 14 days (group n=9)
# [8] = 15 mg once daily 14 days (group n=10)
# [9] = 20 mg once daily 14 days (group n=10)
# [10] = Day 1, 2.5 mg once daily before breakfast
# [11] = Day 1, 5 mg once daily before breakfast
# [12] = Day 1, 10 mg once daily before breakfast
# [13] = Day 1, 15 mg once daily before breakfast
# [14] = Day 1, 20 mg once daily before breakfast
# [15] = Day 8, 2.5 mg once daily before breakfast
# [16] = Day 8, 5 mg once daily before breakfast
# [17] = Day 8, 10 mg once daily before breakfast
# [18] = Day 8, 15 mg once daily before breakfast
# [19] = Day 8, 20 mg once daily before breakfast
# [20] = Day 14, 2.5 mg once daily before breakfast
# [21] = Day 14, 5 mg once daily before breakfast
# [22] = Day 14, 10 mg once daily before breakfast
# [23] = Day 14, 15 mg once daily before breakfast
# [24] = Day 14, 20 mg once daily before breakfast
# [25] = M-test Day 8, linear mixed effect model
# [26] = M-test Day 14, linear mixed effect model
smiles,measurement,setting,value
CCCCC1(CCCC)CN(c2ccccc2)c2cc(SC)c(OCC(=O)N[C@@H](C(=O)NCC(=O)O)c3ccccc3)cc2S(=O)(=O)C1 [elobixibat],"AEs associated with gastrointestinal disorders, % of patients",[1]; [5],(80.0) %
same,"AEs associated with gastrointestinal disorders, n of patients",[1]; [5],8
same,"Any AEs, % of patients",[1]; [5],(80.0) %
same,"Any AEs, n of patients",[1]; [5],8
same,"abdominal distention, % of patients",[1]; [5],(30.0) %
same,"abdominal distention, n of patients",[1]; [5],3
same,"abdominal pain lower, % of patients",[1]; [5],(40.0) %
same,"abdominal pain lower, n of patients",[1]; [5],4
same,"abdominal pain upper, n of patients",[1]; [5],0
same,"diarrhoea, % of patients",[1]; [5],(10.0) %
same,"diarrhoea, n of patients",[1]; [5],1
same,"AEs associated with gastrointestinal disorders, % of patients",[1]; [6],(80.0) %
same,"AEs associated with gastrointestinal disorders, n of patients",[1]; [6],8
same,"Any AEs, % of patients",[1]; [6],(90.0) %
same,"Any AEs, n of patients",[1]; [6],9
same,"abdominal distention, % of patients",[1]; [6],(30.0) %
same,"abdominal distention, n of patients",[1]; [6],3
same,"abdominal pain lower, % of patients",[1]; [6],(30.0) %
same,"abdominal pain lower, n of patients",[1]; [6],3
same,"abdominal pain upper, % of patients",[1]; [6],(20.0) %
same,"abdominal pain upper, n of patients",[1]; [6],2
same,"diarrhoea, % of patients",[1]; [6],(40.0) %
same,"diarrhoea, n of patients",[1]; [6],4
same,"AEs associated with gastrointestinal disorders, % of patients",[1]; [7],(77.8) %
same,"AEs associated with gastrointestinal disorders, n of patients",[1]; [7],7
same,"Any AEs, % of patients",[1]; [7],(100.0) %
same,"Any AEs, n of patients",[1]; [7],9
same,"abdominal distention, % of patients",[1]; [7],(22.2) %
same,"abdominal distention, n of patients",[1]; [7],2
same,"abdominal pain lower, % of patients",[1]; [7],(33.3) %
same,"abdominal pain lower, n of patients",[1]; [7],3
same,"abdominal pain upper, % of patients",[1]; [7],(22.2) %
same,"abdominal pain upper, n of patients",[1]; [7],2
same,"diarrhoea, % of patients",[1]; [7],(44.4) %
same,"diarrhoea, n of patients",[1]; [7],4
same,"AEs associated with gastrointestinal disorders, % of patients",[1]; [8],(70.0) %
same,"AEs associated with gastrointestinal disorders, n of patients",[1]; [8],7
same,"Any AEs, % of patients",[1]; [8],(90.0) %
same,"Any AEs, n of patients",[1]; [8],9
same,"abdominal distention, % of patients",[1]; [8],(40.0) %
same,"abdominal distention, n of patients",[1]; [8],4
same,"abdominal pain lower, % of patients",[1]; [8],(40.0) %
same,"abdominal pain lower, n of patients",[1]; [8],4
same,"abdominal pain upper, n of patients",[1]; [8],0
same,"diarrhoea, % of patients",[1]; [8],(40.0) %
same,"diarrhoea, n of patients",[1]; [8],4
same,"AEs associated with gastrointestinal disorders, % of patients",[1]; [9],(90.0) %
same,"AEs associated with gastrointestinal disorders, n of patients",[1]; [9],9
same,"Any AEs, % of patients",[1]; [9],(90.0) %
same,"Any AEs, n of patients",[1]; [9],9
same,"abdominal distention, % of patients",[1]; [9],(60.0) %
same,"abdominal distention, n of patients",[1]; [9],6
same,"abdominal pain lower, % of patients",[1]; [9],(50.0) %
same,"abdominal pain lower, n of patients",[1]; [9],5
same,"abdominal pain upper, % of patients",[1]; [9],(20.0) %
same,"abdominal pain upper, n of patients",[1]; [9],2
same,"diarrhoea, % of patients",[1]; [9],(80.0) %
same,"diarrhoea, n of patients",[1]; [9],8
same,safety and tolerability,"[1]; once‐daily administration, female and male patients",safe and tolerated up to 20 mg
same,"QTcF prolongation (>450 ms), categorical analysis",QTcF intervals,no QTcF prolongation
same,proportion of patients with first SBM within 24 h,[2]; 2.5 mg day^–1 (10/10),100%
same,proportion of patients with first SBM within 24 h,[2]; 5 mg day^–1 (10/10),100%
same,proportion of patients with first SBM within 24 h,[2]; 10 mg day^–1 (9/9),100%
same,proportion of patients with first SBM within 24 h,[2]; 15 mg day^–1 (8/9),88.9%
same,proportion of patients with first SBM within 24 h,[2]; 20 mg day^–1 (10/10),100%
same,patients reporting worse abdominal discomfort,[2]; 20 mg day^–1 group,40%
same,patients reporting improvement of abdominal discomfort,[2]; 5 and 10 mg day^–1 groups,Nearly half
same,time to the first SBM compared with placebo,[2]; M-test,evidently shorter
same,changes in SBM frequency from baseline (Week –1),[2]; M-test Weeks 1 and 2,dose‐dependent increases
same,drug accumulation on multiple administration,[3]; 5 and 15 mg day^–1 dosages (Discussion),slight accumulation
same,C1max,[3]; [10],98.69 (56.9) pg ml^–1
same,t1(1/2),[3]; [10],1.89 (40.9) ^a h
same,C1max,[3]; [11],164.83 (54.7) pg ml^–1
same,t1(1/2),[3]; [11],2.41 (32.7) h
same,C1max,[3]; [12],284.67 (39.6) ^a pg ml^–1
same,t1(1/2),[3]; [12],2.69 (30.7) ^a h
same,C1max,[3]; [13],468.71 (63.7) pg ml^–1
same,t1(1/2),[3]; [13],3.28 (75.7) h
same,C1max,[3]; [14],932.04 (76.3) pg ml^–1
same,t1(1/2),[3]; [14],3.14 (62.4) h
same,C8max,[3]; [15],99.39 (63.6) pg ml^–1
same,t8(1/2),[3]; [15],2.42 (31.2) h
same,C8max,[3]; [16],139.45 (50.7) pg ml^–1
same,t8(1/2),[3]; [16],3.29 (68.9) h
same,C8max,[3]; [17],283.84 (17.9) pg ml^–1
same,t8(1/2),[3]; [17],4.96 (64.1) h
same,C8max,[3]; [18],388.55 (82.0) pg ml^–1
same,t8(1/2),[3]; [18],4.62 (58.2) h
same,C8max,[3]; [19],581.32 (53.6) pg ml^–1
same,t8(1/2),[3]; [19],5.16 (45.2) h
same,C14max,[3]; [20],82.66 (50.4) pg ml^–1
same,t14(1/2),[3]; [20],2.34 (50.8) ^a h
same,C14max,[3]; [21],165.57 (35.0) pg ml^–1
same,t14(1/2),[3]; [21],3.73 (61.0) h
same,C14max,[3]; [22],236.11 (34.4) pg ml^–1
same,t14(1/2),[3]; [22],6.19 (146.0) h
same,C14max,[3]; [23],383.19 (73.5) pg ml^–1
same,t14(1/2),[3]; [23],5.68 (74.9) h
same,C14max,[3]; [24],953.18 (53.6) pg ml^–1
same,t14(1/2),[3]; [24],7.23 (37.5) h
same,"AUC8(0–t), back transformed LSM ratio male/female",[3]; [25],0.9947
same,"C8max, back transformed LSM ratio male/female",[3]; [25],0.8416
same,"AUC14(0–t), back transformed LSM ratio male/female",[3]; [26],0.9863
same,"C14max, back transformed LSM ratio male/female",[3]; [26],0.9675
same,drug accumulation from Cmax (Rac),"[3]; all dosage groups, 90% CIs of Rac included 1.000",No drug accumulation
same,time to steady state of plasma concentration,[3]; multiple administration once daily,≤ 8 days
same,LDL‐C AUEC compared to placebo (ANCOVA),[4],significantly greater reductions
